Results on 70 compounds are retold here after ChEMBL document CHEMBL4513216, “Probing the Open Global Health Chemical Diversity Library for Multistage-Active Starting Points for Next-Generation Antimalarials” (ACS Infect Dis, 2020).

Structures are written as SMILES.

The nature of the series: Toxicity liver stage against HepG2, at 10uM. Format: cell-based. Also on record: test concentration 10 uM, cell line HepG2-A16-CD81EGFP. To be noted: human, HepG2-A16-CD81EGFP cells; read-out: INHIBITION
In outline: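 Uninfected HepG2-A16-CD81EGFP cells, 3 × 10^3 per well, 1536-well, plated on prespotted compound at 10 μM final, parasite-free screening media added to match infected plates; puromycin 10 μM positive, DMSO 0.5% negative; run in parallel with 48 h PbLuc assay at 37 °C, 5% CO2; viability by CellTiter-Glo luminescence, normalized to controls.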
As to `COc1ccc2c(c1)c(C(=O)Nc1nnn[nH]1)cn2C(C)C`, the cytotoxicity at 10 µM is -57.8%. On to `CCS(=O)(=O)N1CCn2c(COCC3CCOCC3)cnc2C1C` (stereo not given), for which the cytotoxicity at 10 µM was 11%.

Regarding `CN1CCOCC12CCN(Cc1nccs1)CC2`, the cytotoxicity at 10 µM came to 6.46%. As for `O=c1cc(CN2CCCC2)nc2n1CCCN(Cc1ccco1)C2`, the cytotoxicity at 10 µM stood at 4.01%.

For the compound `COCCC(=O)N1CC[C@H]2C(=O)N(c3ccsc3)CCO[C@H]2C1`, the cytotoxicity at 10 µM is 10.4%. With `CC(C)C(=O)N1CCCC12CCN(C(=O)c1ccno1)C2` (stereo not given), the cytotoxicity at 10 µM was 7.49%. As for `O=C(NCC1CC1)[C@@H]1C[C@@H]2CCN(Cc3ccccc3)C[C@H]2O1`, the figure is 4.21%; as for `COCC1COCCC12CCN(C(=O)Cc1ccc(F)cc1)CC2` (stereo not given), 1.68%. In the case of `Cc1ccc(S(=O)(=O)N2Cc3c(CN(C)C)nn(C)c3C2)cc1`, the cytotoxicity at 10 µM turned out to be 2.32%. As to `O=C1CCCN1CC1CN(C(=O)C2CCOCC2)Cc2nccn2C1` (stereo not given), the cytotoxicity at 10 µM came to 3.33%. For `C[C@H](NC(=O)OC(C)(C)C)c1nnc(S(=O)(=O)Cc2cccc(F)c2)o1`, the cytotoxicity at 10 µM is -6.91%. Regarding `CN1CCN(c2ncc3c(=O)n(-c4cccc(F)c4)c(=O)[nH]c3n2)CC1`, the cytotoxicity at 10 µM was -8.85%.

Turning to `CC(C)NC(=O)C1CN(C(=O)c2ccc(F)cc2)CC12CCOCC2` (stereo not given), the cytotoxicity at 10 µM came out at 1.08%.

Take `CC(C)n1cc(S(=O)(=O)N2CCCCC2)cn1`: the cytotoxicity at 10 µM was determined as 2.53%. Regarding `OCCN1CCC(c2csc(Nc3cnccn3)n2)CC1`, the cytotoxicity at 10 µM is -4.26%. For `O=C(C1CCCC1)N1CCCC([C@@H]2C[C@H](C(F)F)n3ncnc3N2)C1` (stereo not given in full), the cytotoxicity at 10 µM came out at 4.54%.

With `CN(C)C(=O)c1c[nH]nc1-c1ccc(CNC(=O)c2cnccn2)cc1`, the cytotoxicity at 10 µM is -0.56%. The same measure for `CNc1ncccc1CN1CCN(C)CC(C(=O)N(C)C)C1` (stereo not given): 16.1%. The same measure for `CNC(=O)c1sc2ccccc2c1C1CCN(c2nc(C)cc(C)n2)C1` (stereo not given): 4.93%; for `CN(C)c1ccc(CC2CCN(c3cnccn3)C2)nn1` (stereo not given): 2.97%. Regarding `Cc1c(NC(=O)CN2CCC(Oc3cnccn3)CC2)cnn1C`, the cytotoxicity at 10 µM was -4.68%. For the compound `Cc1noc(C)c1C(=O)N1CCCC1(C)C(=O)NC1CCCC1` (stereo not given), the cytotoxicity at 10 µM was -1.33%. As for `Cc1nc(C(C)NC(=O)NCc2nccn2CC(C)C)cs1` (stereo not given), the figure is -20.7%; as for `CN(C)C(=O)Cc1ccccc1NCc1noc(-c2ccccc2)n1`, 6.95%. Turning to `COc1ccc(NC(=O)N(C)Cc2ccco2)cn1`, the cytotoxicity at 10 µM was -11.8%.

Regarding `CSCC(C)(O)CNC(=O)c1cccc(Cl)c1Cl` (stereo not given), the cytotoxicity at 10 µM turned out to be 0.126%. Regarding `CC(C)Cc1noc(CN2CCN(C(=O)c3cccs3)CC2)n1`, the cytotoxicity at 10 µM was -14.3%. The same measure for `Cc1ccc(C(=O)Nc2cnn(CC(=O)NC3CCCC3)c2)c(=O)[nH]1`: -4.09%.

Turning to `Cc1ccc(NC(C)C(=O)NCc2cccs2)cc1Cl` (stereo not given), the cytotoxicity at 10 µM is -2.27%. For the compound `FC(F)(F)CN1CCC(CCNc2ncccn2)CC1`, the cytotoxicity at 10 µM was -3.94%.

With `O=C(COCC1CC1)Nc1ccn(Cc2cccc3cccnc23)n1`, the cytotoxicity at 10 µM turned out to be 13.9%. As for `CC(C)c1ccc(O)c(C(=O)NC2CCN(c3ncccn3)CC2)c1`, the figure is 9.81%; as for `COc1nc(C)ccc1CNC(=O)NC(C)Cc1c(C)nn(C)c1C` (stereo not given), 8.37%. As to `CC(C)C(=O)NS(=O)(=O)c1ccc(F)c(C(F)(F)F)c1`, the cytotoxicity at 10 µM was -2.32%. Turning to `Cc1cc(CN2CCc3nn(C)c(=O)cc3C2)on1`, the cytotoxicity at 10 µM was -8.17%.

Take `CS(=O)(=O)N1CCc2c(cccc2NC(=O)CC(F)(F)F)C1`: the cytotoxicity at 10 µM turned out to be 5.06%.

In the case of `Cc1cccc(N2CCC3(CCCN3Cc3cn(C)nc3C)CC2)n1`, the cytotoxicity at 10 µM is -4.78%. Turning to `CCc1nc(CN2CC[C@@](O)(CCOC)[C@H](C)C2)cs1`, the cytotoxicity at 10 µM was 10%. For the compound `CN(Cc1cnc(N)nc1)C(=O)c1coc(COc2cccc(F)c2)n1`, the cytotoxicity at 10 µM was 0.998%. As to `CSCCCNc1nccc(-c2cc(C(=O)O)ccn2)n1`, the cytotoxicity at 10 µM was found to be 3.49%. On to `COc1ccc2c(=O)n(CC3CCCN(C)C3)ccc2c1OC` (stereo not given), for which the cytotoxicity at 10 µM was -0.391%. Consider `CCN(Cc1nc(COC)no1)Cc1cc2ccc(F)cc2[nH]c1=O`, for which the cytotoxicity at 10 µM was 2.03%. With `CCc1nccc(CN2CCCC(CNC(=O)c3ccccn3)C2)n1` (stereo not given), the cytotoxicity at 10 µM was found to be 4.63%. On to `CC(C)c1cc(NCC(O)c2ccncc2)n2nccc2n1` (stereo not given), for which the cytotoxicity at 10 µM is -1.8%. `O=C(c1cccc(-n2cccn2)c1)N1CCCOC(Cn2cccn2)C1` (stereo not given): the cytotoxicity at 10 µM was -6.58%. On to `CCn1c(CC2CCN(S(=O)(=O)N3CCCCC3)CC2)nn(C)c1=O`, for which the cytotoxicity at 10 µM came out at 1.58%.

`CCN1CCC(CC(=O)N(C)C(C)c2cncs2)CC1` (stereo not given): the cytotoxicity at 10 µM worked out at 6.05%. Take `COCCc1noc(Cn2ccc3ccccc3c2=O)n1`: the cytotoxicity at 10 µM worked out at 0.0869%. For `CCc1cc(NCCc2cnccn2)n2nc(C)c(C)c2n1`, the cytotoxicity at 10 µM was determined as 5.18%. Consider `CN(Cc1n[nH]c2c1CCC2)C(=O)CCc1cc2n(n1)CCCNC2`, for which the cytotoxicity at 10 µM was -0.861%. As for `COc1ccc([C@@H]2CN(C(=O)CCC(F)(F)F)C[C@H]2NC(C)=O)cc1`, the figure is 2.12%; as for `CC(=O)N1CCN(CC2CCOc3ccccc3C2)CC1` (stereo not given), 7.68%. `Cc1ccc2cc(CNCCCN3CCOCC3)c(=O)[nH]c2c1`: the cytotoxicity at 10 µM was -0.336%. Turning to `CCN(CCCNCc1c(C)nn(C)c1N(C)C)S(C)(=O)=O`, the cytotoxicity at 10 µM was -6.89%. The same measure for `O=C(O)[C@@H]1CCCN1c1nccc(Nc2ccccc2)n1`: 12.2%; for `CCN(CC)Cc1cn2c(n1)CN(C1CCOC1)CC2` (stereo not given): 4.12%; for `O=C1CC[C@H]2[C@H](CCN2c2ncc(F)cn2)N1c1cccnc1`: 0.864%.

Consider `COCC(=O)N1CCC2(CC1)COCCN2CCN(C)C`, for which the cytotoxicity at 10 µM was -3.28%. Consider `Cn1cnc2c1C(C(=O)N1CCCC1)N(CC1CC1)CC2` (stereo not given), for which the cytotoxicity at 10 µM is 6.37%. Consider `CC(C)NC(=O)N1CC[C@@H](N(C)C)[C@@H]1Cc1ccccc1`, for which the cytotoxicity at 10 µM was 9.82%. `Cc1ccc(CN2CC[C@H]3OCC[C@@]3(C(=O)N3CCCO3)C2)o1`: the cytotoxicity at 10 µM is 8.83%. Turning to `CN1CCN(C(=O)NC2CC2)Cc2cccnc21`, the cytotoxicity at 10 µM was -2.96%. For `COCCN1CC[C@H](O)[C@@H]1Cc1ccccc1`, the cytotoxicity at 10 µM was -10%. With `Cc1ccc(N2CCC3(CCN(C(=O)c4ccccn4)CC3)CC2)nn1`, the cytotoxicity at 10 µM stood at 0.255%.

On to `COCCNC(=O)[C@H]1CC[C@@H]2[C@@H](CCN2c2ncc(F)cn2)O1`, for which the cytotoxicity at 10 µM is -2.25%. For the compound `COCCNC(=O)[C@@H]1CC[C@@H]2[C@@H](CCN2c2ncc(F)cn2)O1`, the cytotoxicity at 10 µM was -0.554%. In the case of `O=C(C1CC=CC1)N1C[C@@H](OCc2cccnc2)[C@H]2OCCC[C@H]21`, the cytotoxicity at 10 µM was determined as 2.74%. For the compound `CN(C)C(=O)CO[C@H]1CN(Cc2nccs2)[C@@H]2COC[C@H]12`, the cytotoxicity at 10 µM amounted to 5.08%.

With `Cc1c(Cl)cccc1S(=O)(=O)N1C[C@H]2CC[C@@H](C1)N(C)C2=O`, the cytotoxicity at 10 µM amounted to 3.42%. As for `Cc1noc(C)c1CN1C[C@H]2CC[C@@H](C1)N(Cc1cc(F)cc(F)c1)C2`, the figure is -11.9%.
